According to ChEMBL document CHEMBL4118244, “Design, synthesis and biological evaluation of benzofuran appended benzothiazepine derivatives as inhibitors of butyrylcholinesterase and antimicrobial agents” (Bioorg Med Chem, 2018):
Converted amounts (≈) assume the structure as drawn. The source made the active and inactive calls. No cut-off for these calls is given here.

Experiments:
Candida albicans [1] = assay: Antifungal activity against Candida albicans ATCC 10231 assessed as diameter of inhibition zone at 200 ug per disc after 48 hrs by agar disc diffusion method; assay type: functional; details: ATCC 10231, 48 h, read-out: DIZ
Summary of the method: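 Yeast tested by agar disc diffusion. Compounds at 20 mg mL⁻¹ in DMSO, filter-sterilised. 6 mm discs carried 10 µl (200 µg per disc), with DMSO discs as negative control. Incubation 48 h at 30 °C. Zone diameter was averaged over 3 repeats (±1 mm).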

Pseudomonas aeruginosa [2] = assay: Antibacterial activity against Pseudomonas aeruginosa ATCC 27853; assay type: functional
Escherichia coli [3] = assay: Antibacterial activity against Escherichia coli ATCC 10536 assessed as diameter of inhibition zone at 200 ug per disc after 24 hrs by agar disc diffusion method; assay type: functional; details: ATCC 10536, 24 h, read-out: DIZ
Summary of the method: (§1)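 Agar disc diffusion. Compounds at 20 mg mL⁻¹ in DMSO, filter-sterilised. 100 µL of 10⁸ CFU mL⁻¹ bacteria spread on nutrient agar. 6 mm discs carried 10 µl (200 µg per disc), with DMSO discs as negative control. Incubation 24 h at 37 °C. Read-out is inhibition zone diameter, mean of 3 repeats (±1 mm).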

Escherichia coli [4] = assay: Antibacterial activity against Escherichia coli ATCC 10536; assay type: functional
Klebsiella pneumoniae [5] = assay: Antibacterial activity against Klebsiella pneumoniae ATCC 10031 assessed as diameter of inhibition zone at 200 ug per disc after 24 hrs by agar disc diffusion method; assay type: functional; details: ATCC 10031, 24 h, read-out: DIZ; summary of the method: as §1
Salmonella paratyphi [6] = assay: Antibacterial activity against Salmonella paratyphi A serotype ATCC 5702; assay type: functional
Pseudomonas aeruginosa [7] = assay: Antibacterial activity against Pseudomonas aeruginosa ATCC 27853 assessed as diameter of inhibition zone at 200 ug per disc after 24 hrs by agar disc diffusion method; assay type: functional; details: ATCC 27853, 24 h, read-out: DIZ; summary of the method: as §1
Bacillus spizizenii [8] = assay: Antibacterial activity against Bacillus subtilis ATCC 6633; assay type: functional
Aspergillus niger [9] = assay: Antifungal activity against Aspergillus niger ATCC 16404 assessed as diameter of inhibition zone at 200 ug per disc after 72 hrs by agar disc diffusion method; assay type: functional; details: for zone of inhibition at 200 µg/disc: ATCC 16404, 72 h, read-out: DIZ
Summary of the method: (§2)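 Agar disc diffusion against mold. Compounds at 20 mg mL⁻¹ in DMSO, filter-sterilised. 6 mm discs carried 10 µl (200 µg per disc), with DMSO discs as negative control. Incubation 72 h at 30 °C. Read-out is growth inhibition zone diameter, mean of 3 repeats (±1 mm).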

[10] = target: Acetylcholinesterase (Electrophorus electricus) (UniProt O42275); assay: Inhibition of electric eel AChE using acetylthiocholine iodide as substrate pretreated for 15 mins followed by substrate addition measured for 6 mins by Ellman's method
Summary of the method: (§3)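 Ellman spectrophotometric assay in 0.1 M phosphate buffer pH 8.0 with DTNB, 25 °C. AChE (electric eel, Type V-S) or BChE was preincubated 15 min with compound before adding acetylthiocholine iodide or butyrylthiocholine iodide, respectively. Absorbance change at 412 nm was read for 6 min. Five concentrations were tested in triplicate, corrected by a nonenzymatic blank, with a no-inhibitor reference.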

[11] = test system: Staphylococcus epidermidis; assay: Antibacterial activity against Staphylococcus epidermidis ATCC 12228; assay type: functional
Bacillus spizizenii [12] = assay: Antibacterial activity against Bacillus subtilis ATCC 6633 assessed as diameter of inhibition zone at 200 ug per disc after 24 hrs by agar disc diffusion method; assay type: functional; details: ATCC 6633, 24 h, read-out: DIZ; summary of the method: as §1
Klebsiella pneumoniae [13] = assay: Antibacterial activity against Klebsiella pneumoniae ATCC 10031; assay type: functional
[14] = test system: Staphylococcus epidermidis; assay: Antibacterial activity against Staphylococcus epidermidis ATCC 12228 assessed as diameter of inhibition zone at 200 ug per disc after 24 hrs by agar disc diffusion method; assay type: functional; details: ATCC 12228, 24 h, read-out: DIZ; summary of the method: as §1
Proteus vulgaris [15] = assay: Antibacterial activity against Proteus vulgaris PTCC 1182; assay type: functional
Shigella dysenteriae [16] = assay: Antibacterial activity against Shigella dysenteriae PTCC 1188; assay type: functional
Aspergillus brasiliensis [17] = assay: Antifungal activity against Aspergillus brasiliensis PTCC 5011 assessed as diameter of inhibition zone at 200 ug per disc after 72 hrs by agar disc diffusion method; assay type: functional; details: for zone of inhibition at 200 µg/disc: PTCC 5011, 72 h, read-out: DIZ; summary of the method: as §2
Staphylococcus aureus [18] = assay: Antibacterial activity against Staphylococcus aureus ATCC 29737 assessed as diameter of inhibition zone at 200 ug per disc after 24 hrs by agar disc diffusion method; assay type: functional; details: ATCC 29737, 24 h, read-out: DIZ; summary of the method: as §1
Aspergillus niger [19] = assay: Antifungal activity against Aspergillus niger ATCC 16404; assay type: functional
Shigella dysenteriae [20] = assay: Antibacterial activity against Shigella dysenteriae PTCC 1188 assessed as diameter of inhibition zone at 200 ug per disc after 24 hrs by agar disc diffusion method; assay type: functional; details: PTCC 1188, 24 h, read-out: DIZ; summary of the method: as §1
Salmonella paratyphi [21] = assay: Antibacterial activity against Salmonella paratyphi A serotype ATCC 5702 assessed as diameter of inhibition zone at 200 ug per disc after 24 hrs by agar disc diffusion method; assay type: functional, Salmonella enterica subsp. enterica serovar Paratyphi A; details: Salmonella enterica, ATCC 5702, 24 h; read-out: DIZ; summary of the method: as §1
Staphylococcus aureus [22] = assay: Antibacterial activity against Staphylococcus aureus ATCC 29737; assay type: functional
Candida albicans [23] = assay: Antifungal activity against Candida albicans ATCC 10231; assay type: functional
Proteus vulgaris [24] = assay: Antibacterial activity against Proteus vulgaris PTCC 1182 assessed as diameter of inhibition zone at 200 ug per disc after 24 hrs by agar disc diffusion method; assay type: functional; details: PTCC 1182, 24 h, read-out: DIZ; summary of the method: as §1
Aspergillus brasiliensis [25] = assay: Antifungal activity against Aspergillus brasiliensis PTCC 5011; assay type: functional
Cholinesterase = Cholinesterase (Equus caballus, UniProt P81908); assay: Inhibition of equine serum BChE using butyrylthiocholine iodide as substrate pretreated for 15 mins followed by substrate addition measured for 6 mins by Ellman's method; summary of the method: as §3
Chain of Cholinesterase (P81908 whole entry): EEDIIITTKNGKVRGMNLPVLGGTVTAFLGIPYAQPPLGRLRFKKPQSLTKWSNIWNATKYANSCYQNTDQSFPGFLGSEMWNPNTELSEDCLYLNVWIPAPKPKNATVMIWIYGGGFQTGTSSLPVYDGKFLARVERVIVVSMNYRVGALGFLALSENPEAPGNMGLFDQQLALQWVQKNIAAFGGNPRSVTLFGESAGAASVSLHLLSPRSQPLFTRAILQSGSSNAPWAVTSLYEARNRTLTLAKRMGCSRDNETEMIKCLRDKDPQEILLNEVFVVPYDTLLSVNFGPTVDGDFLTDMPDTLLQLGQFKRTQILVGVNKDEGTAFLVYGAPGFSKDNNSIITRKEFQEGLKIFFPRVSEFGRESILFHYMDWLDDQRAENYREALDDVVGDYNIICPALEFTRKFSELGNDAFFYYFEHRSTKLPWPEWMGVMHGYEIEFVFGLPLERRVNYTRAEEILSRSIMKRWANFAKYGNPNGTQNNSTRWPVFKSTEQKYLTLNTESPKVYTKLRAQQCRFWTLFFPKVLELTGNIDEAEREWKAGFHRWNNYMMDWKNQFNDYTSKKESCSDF

Chain of Acetylcholinesterase (Electrophorus electricus) (O42275 24-633 limits assumed): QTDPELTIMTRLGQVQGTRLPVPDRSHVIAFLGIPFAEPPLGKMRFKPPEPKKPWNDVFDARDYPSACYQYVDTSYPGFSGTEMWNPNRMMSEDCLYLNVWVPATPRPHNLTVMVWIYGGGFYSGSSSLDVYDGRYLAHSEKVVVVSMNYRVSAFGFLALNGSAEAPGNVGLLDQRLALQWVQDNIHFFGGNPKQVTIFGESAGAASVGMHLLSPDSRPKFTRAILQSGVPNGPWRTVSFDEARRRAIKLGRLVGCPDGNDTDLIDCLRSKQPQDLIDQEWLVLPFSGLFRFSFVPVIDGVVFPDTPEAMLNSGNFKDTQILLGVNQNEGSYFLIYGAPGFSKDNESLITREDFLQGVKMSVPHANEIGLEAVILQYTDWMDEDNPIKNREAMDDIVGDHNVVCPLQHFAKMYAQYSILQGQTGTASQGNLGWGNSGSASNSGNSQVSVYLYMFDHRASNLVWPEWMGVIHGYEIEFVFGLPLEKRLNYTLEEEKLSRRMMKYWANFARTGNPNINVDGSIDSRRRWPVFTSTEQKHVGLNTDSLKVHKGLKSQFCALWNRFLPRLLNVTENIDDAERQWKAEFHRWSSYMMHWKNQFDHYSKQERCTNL

For O=[N+]([O-])c1ccc2oc(C3=Nc4ccccc4SC(c4ccccc4F)C3)cc2c1 (configuration not stated), the zone of inhibition at 200 µg/disc (Candida albicans [1]) was 19 mm, the MIC (Pseudomonas aeruginosa [2]) was “inactive” and the zone of inhibition at 200 µg/disc (Escherichia coli [3]) was 12 mm. The MIC (Escherichia coli [4]) was 50 µg/mL (≈ 119 µM), the zone of inhibition at 200 µg/disc (Klebsiella pneumoniae [5]) was < 6 mm and the MIC (Salmonella paratyphi [6]; Salmonella enterica subsp. enterica serovar Paratyphi A) was “inactive”. For the same compound, the zone of inhibition at 200 µg/disc (Pseudomonas aeruginosa [7]) was < 6 mm, the MIC (Bacillus spizizenii [8]) was “inactive” and the zone of inhibition at 200 µg/disc (Aspergillus niger [9]) was < 6 mm. The inhibition [10] was “inactive”, the MIC [11] was 5 µg/mL (≈ 11.9 µM) and the zone of inhibition at 200 µg/disc (Bacillus spizizenii [12]) was < 6 mm. The MIC (Klebsiella pneumoniae [13]) was “inactive”, the zone of inhibition at 200 µg/disc [14] was 10 mm and the MIC (Proteus vulgaris [15]) was 0.125 µg/mL (≈ 0.299 µM). For the same compound, the MIC (Shigella dysenteriae [16]) was “inactive”, the zone of inhibition at 200 µg/disc (Aspergillus brasiliensis [17]) was < 6 mm and the zone of inhibition at 200 µg/disc (Staphylococcus aureus [18]) was 17 mm. The MIC (Aspergillus niger [19]) was “inactive”, the zone of inhibition at 200 µg/disc (Shigella dysenteriae [20]) was < 6 mm and the zone of inhibition at 200 µg/disc (Salmonella paratyphi [21]) was < 6 mm. For the same compound, the MIC (Staphylococcus aureus [22]) was 2.5 µg/mL (≈ 5.97 µM), the MIC (Candida albicans [23]) was 0.125 µg/mL (≈ 0.299 µM) and the zone of inhibition at 200 µg/disc (Proteus vulgaris [24]) was 23 mm. For the same compound, the MIC (Aspergillus brasiliensis [25]) was “inactive” and the IC50 (Cholinesterase; read-out: IC50) was 22 µM.
With NYSTATIN the inhibition zone (IZ) (Aspergillus niger [9]) was 27 mm, the inhibition zone (IZ) (Aspergillus brasiliensis [17]) was 23 mm and the MIC (Aspergillus niger [19]) was 0.25 µg/mL. For the same compound, the MIC (Candida albicans [23]) was 0.125 µg/mL and the MIC (Aspergillus brasiliensis [25]) was 0.5 µg/mL.
In the case of COc1ccc(C2CC(c3cc4cc(Br)ccc4o3)=Nc3ccccc3S2)cc1 (configuration not stated), the inhibition [10] is reported as “inactive” and the IC50 (Cholinesterase; read-out: IC50) is reported as 1 µM.
For Brc1ccc2oc(C3=Nc4ccccc4SC(c4c[nH]c5ccccc45)C3)cc2c1 (configuration not stated), the inhibition [10] was “inactive” and the IC50 (Cholinesterase; read-out: IC50) was 28 µM.
For Cc1ccc(C2CC(c3cc4cc(Br)ccc4o3)=Nc3ccccc3S2)cc1 (configuration not stated), the inhibition [10] was “inactive” and the IC50 (Cholinesterase; read-out: IC50) was 8.5 µM.
For Fc1ccccc1C1CC(c2cc3cc(Br)ccc3o2)=Nc2ccccc2S1 (configuration not stated), the zone of inhibition at 200 µg/disc (Candida albicans [1]) was 13 mm, the MIC (Pseudomonas aeruginosa [2]) was 50 µg/mL (≈ 111 µM) and the zone of inhibition at 200 µg/disc (Escherichia coli [3]) was < 6 mm. For the same compound, the MIC (Escherichia coli [4]) was “inactive”, the zone of inhibition at 200 µg/disc (Klebsiella pneumoniae [5]) was < 6 mm and the MIC (Salmonella paratyphi [6]; Salmonella enterica) was 50 µg/mL (≈ 111 µM). For the same compound, the zone of inhibition at 200 µg/disc (Pseudomonas aeruginosa [7]) was 15 mm, the MIC (Bacillus spizizenii [8]) was “inactive” and the zone of inhibition at 200 µg/disc (Aspergillus niger [9]) was < 6 mm. The inhibition [10] was “inactive”, the MIC [11] was 5 µg/mL (≈ 11.1 µM) and the zone of inhibition at 200 µg/disc (Bacillus spizizenii [12]) was < 6 mm. For the same compound, the MIC (Klebsiella pneumoniae [13]) was “inactive”, the zone of inhibition at 200 µg/disc [14] was 9 mm and the MIC (Proteus vulgaris [15]) was “inactive”. For the same compound, the MIC (Shigella dysenteriae [16]) was “inactive”, the zone of inhibition at 200 µg/disc (Aspergillus brasiliensis [17]) was < 6 mm and the zone of inhibition at 200 µg/disc (Staphylococcus aureus [18]) was 10 mm. For the same compound, the MIC (Aspergillus niger [19]) was “inactive”, the zone of inhibition at 200 µg/disc (Shigella dysenteriae [20]) was < 6 mm and the zone of inhibition at 200 µg/disc (Salmonella paratyphi [21]) was 11 mm. For the same compound, the MIC (Staphylococcus aureus [22]) was 5 µg/mL (≈ 11.1 µM), the MIC (Candida albicans [23]) was 25 µg/mL (≈ 55.3 µM) and the zone of inhibition at 200 µg/disc (Proteus vulgaris [24]) was < 6 mm. For the same compound, the MIC (Aspergillus brasiliensis [25]) was “inactive” and the IC50 (Cholinesterase; read-out: IC50) was 13.7 µM.
O=[N+]([O-])c1ccc2oc(C3=Nc4ccccc4SC(c4cccc5ccccc45)C3)cc2c1 (configuration not stated) was tested, and the zone of inhibition at 200 µg/disc (Candida albicans [1]) was 13 mm, the MIC (Pseudomonas aeruginosa [2]) was “inactive” and the zone of inhibition at 200 µg/disc (Escherichia coli [3]) was < 6 mm. The MIC (Escherichia coli [4]) was “inactive”, the zone of inhibition at 200 µg/disc (Klebsiella pneumoniae [5]) was 11 mm and the MIC (Salmonella paratyphi [6]; Salmonella enterica) was 50 µg/mL (≈ 111 µM). The zone of inhibition at 200 µg/disc (Pseudomonas aeruginosa [7]) was < 6 mm, the MIC (Bacillus spizizenii [8]) was 0.125 µg/mL (≈ 0.277 µM) and the zone of inhibition at 200 µg/disc (Aspergillus niger [9]) was < 6 mm. The inhibition [10] was “inactive”, the MIC [11] was 0.25 µg/mL (≈ 0.555 µM) and the zone of inhibition at 200 µg/disc (Bacillus spizizenii [12]) was 15 mm. The MIC (Klebsiella pneumoniae [13]) was 50 µg/mL (≈ 111 µM), the zone of inhibition at 200 µg/disc [14] was 30 mm and the MIC (Proteus vulgaris [15]) was “inactive”. For the same compound, the MIC (Shigella dysenteriae [16]) was “inactive”, the zone of inhibition at 200 µg/disc (Aspergillus brasiliensis [17]) was < 6 mm and the zone of inhibition at 200 µg/disc (Staphylococcus aureus [18]) was 20 mm. The MIC (Aspergillus niger [19]) was “inactive”, the zone of inhibition at 200 µg/disc (Shigella dysenteriae [20]) was < 6 mm and the zone of inhibition at 200 µg/disc (Salmonella paratyphi [21]) was 11 mm. The MIC (Staphylococcus aureus [22]) was 0.25 µg/mL (≈ 0.555 µM), the MIC (Candida albicans [23]) was 2.5 µg/mL (≈ 5.55 µM) and the zone of inhibition at 200 µg/disc (Proteus vulgaris [24]) was < 6 mm. For the same compound, the MIC (Aspergillus brasiliensis [25]) was “inactive” and the IC50 (Cholinesterase; read-out: IC50) was 55 µM.
O=[N+]([O-])c1ccc2oc(C3=Nc4ccccc4SC(c4ccccc4)C3)cc2c1 (configuration not stated) was tested, and the inhibition [10] was “inactive” and the IC50 (Cholinesterase) was “Not Active”.
Oc1ccc(C2CC(c3cc4cc(Br)ccc4o3)=Nc3ccccc3S2)cc1 (configuration not stated) was tested, and the inhibition [10] was “inactive” and the IC50 (Cholinesterase; read-out: IC50) was 6.5 µM.
For O=[N+]([O-])c1ccc2oc(C3=Nc4ccccc4SC(c4c[nH]c5ccccc45)C3)cc2c1 (configuration not stated), the inhibition [10] was “inactive” and the IC50 (Cholinesterase; read-out: IC50) was 72 µM.
For Brc1ccc2oc(C3=Nc4ccccc4SC(c4ccccc4)C3)cc2c1 (configuration not stated), the inhibition [10] was “inactive” and the IC50 (Cholinesterase; read-out: IC50) was 8.5 µM.
